Data set [1] can be described thus: Therapeutic index, ratio of CC50 for HEK293T cells to IC50 for HIV-1 sub-type-C MJ4 infected in HEK293T cells. Conditions: human, read-out: Ratio CC50/IC50. Format: toxicity, cell-based. The method, boiled down: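 HEK293T cells (2 × 10⁴/well) with HSA-formulated compound (5:1 molar), 3-fold dilutions, 48 h at 37 °C. […] IC50 from luciferase after single-cycle infection with HIV-like particles carrying MJ4 subtype C RT/IN, over the noncytotoxic range.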

The nature of data set [2]: Prodrug conversion in C57BL/6 mouse liver assessed as Tmax of TFV metabolite at 10 mg/kg, po measured for 24 hrs by LC-MS/MS analysis. It is filed as ADME, organism-based. Conditions: in vivo. The procedure, abridged: (§1)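 After a single 10 mg/kg gavage (10% EtOH/90% olive oil) in male C57BL/6 mice, liver, kidney and brain were collected at 1, 4 and 24 h (n = 3 per time point). Tissues were rinsed in ice-cold saline and homogenized in ice-cold PBS pH 7.4 (3× weight for brain, 5× for liver and kidney). Prodrug and TFV were measured by LC–MS/MS; AUC0–24h by the linear trapezoidal rule.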

Data set [3] is described as follows: Prodrug conversion in C57BL/6 mouse liver assessed as Cmax of TFV metabolite at 10 mg/kg, po measured for 24 hrs by LC-MS/MS analysis. It is filed as ADME, organism-based. The note with it: in vivo. The method, boiled down:
as §1

A short description of data set [4]: Prodrug conversion in C57BL/6 mouse liver assessed as AUC (0 to 24 hrs) of TFV metabolite at 10 mg/kg, po measured for 24 hrs by LC-MS/MS analysis. Format: ADME, organism-based. Conditions: in vivo. The procedure, abridged:
as §1

Data set [5] is described as follows: Ratio of AUC (0 to 24 hrs) of prodrug to TFV metabolite in C57BL/6 mouse liver at 10 mg/kg, po measured for 24 hrs by LC-MS/MS analysis. Format: ADME, organism-based. The note with it: in vivo. The method, boiled down: as §1
Data set [6] can be described thus: Clearance in C57BL/6 mouse plasma at 3 mg/kg, iv measured for 8 hrs by LC-MS/MS analysis. Format: ADME, organism-based. The note with it: in vivo. The procedure, abridged: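 Male C57BL/6 mice got a single 3 mg/kg i.v. dose in 10% PEG-300, 10% Solutol HS-15 and 80% saline, n = 3 per time point. Retro-orbital blood was taken at 0.1–8 h and plasma prodrug measured by LC–MS/MS. AUC0–8h used the trapezoidal rule; Cl = Dose/AUC0–8h.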

Data set [7] can be described thus: Clearance in C57BL/6 mouse plasma at 10 mg/kg, po measured for 24 hrs by LC-MS/MS analysis. It is filed as ADME, organism-based. The note with it: in vivo. The procedure, abridged:
(§2)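 Male C57BL/6 mice (8–12 weeks, 20–30 g) got a single gavage of 10 mg/kg in 10% EtOH/90% olive oil, n = 3 per time point with sparse sampling. Retro-orbital blood was taken at 0.25–24 h and plasma spun off. Prodrug and TFV were measured by LC–MS/MS.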

Data set [8] in a line: Prodrug conversion in C57BL/6 mouse plasma assessed as Tmax of TFV metabolite at 10 mg/kg, po measured for 24 hrs by LC-MS/MS analysis. Format: ADME, organism-based. The note with it: in vivo. The procedure, abridged:
as §2

Data set [9] is described as follows: Prodrug conversion in C57BL/6 mouse plasma assessed as Cmax of TFV metabolite at 10 mg/kg, po measured for 24 hrs by LC-MS/MS analysis. It is filed as ADME, organism-based. The note with it: in vivo. The method, boiled down: as §2
A short description of data set [10]: Prodrug conversion in C57BL/6 mouse plasma assessed as AUC (0 to 24 hrs) of TFV metabolite at 10 mg/kg, po measured for 24 hrs by LC-MS/MS analysis. Format: ADME, organism-based. Conditions: in vivo. The method, boiled down: as §2
Data set [11] in a line: Ratio of AUC (0 to 24 hrs) of prodrug to TFV metabolite in C57BL/6 mouse plasma at 10 mg/kg, po measured for 24 hrs by LC-MS/MS analysis. Format: ADME, organism-based. Conditions: in vivo. The procedure, abridged: as §2
The nature of data set [12]: Prodrug conversion in C57BL/6 mouse kidney assessed as Tmax of TFV metabolite at 10 mg/kg, po measured for 24 hrs by LC-MS/MS analysis. It is filed as ADME, organism-based. Conditions: in vivo. The method, boiled down: as §1
Data set [13] is described as follows: Prodrug conversion in C57BL/6 mouse kidney assessed as Cmax of TFV metabolite at 10 mg/kg, po measured for 24 hrs by LC-MS/MS analysis. Conditions: in vivo. Format: ADME, organism-based. The method, boiled down: as §1
Data set [14] can be described thus: Prodrug conversion in C57BL/6 mouse kidney assessed as AUC (0 to 24 hrs) of TFV metabolite at 10 mg/kg, po measured for 24 hrs by LC-MS/MS analysis. Format: ADME, organism-based. Conditions: in vivo. The method, boiled down:
as §1

Data set [15] can be described thus: Stability in human liver microsomes assessed as compound remaining at 3 uM pretreated for 5 mins followed by NADPH addition measured upto 120 mins by LC-MS/MS analysis. It is filed as ADME, Microsome. The note with it: 2.083 h, time < 125 min. The procedure, abridged: (§3)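 Human liver microsomes (1 mg/mL) in 100 mM potassium phosphate were preincubated with 3 µM test compound (final) at 37 °C for 5 min, then started with NADPH. Duplicate aliquots at 0, 15, 30, 60 and 120 min were quenched in cold MeOH with internal standard and analysed by LC–MS/MS. Values were normalized to 0 min; a no-NADPH control was read at 120 min.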

Data set [16] in a line: Metabolic stability in human liver microsomes assessed as half life. Format: ADME, Microsome. The method, boiled down: as §3
Background: Microsomes from liver hold many membrane-bound enzymes, among them those of drug oxidation.

Data set [17] is described as follows: Tmax in C57BL/6 mouse liver at 10 mg/kg, po measured for 24 hrs by LC-MS/MS analysis. Format: ADME, organism-based. The procedure, abridged: as §1
Data set [18] can be described thus: Half life in C57BL/6 mouse plasma at 10 mg/kg, po measured for 24 hrs by LC-MS/MS analysis. It is filed as ADME, organism-based. Conditions: in vivo. The procedure, abridged:
as §2

Data set [19] is described as follows: Volume of distribution in C57BL/6 mouse plasma at 10 mg/kg, po measured for 24 hrs by LC-MS/MS analysis. It is filed as ADME, organism-based. Conditions: in vivo. The method, boiled down:
as §2

Data set [20] can be described thus: Tmax in C57BL/6 mouse kidney at 10 mg/kg, po measured for 24 hrs by LC-MS/MS analysis. Format: ADME, organism-based. The procedure, abridged: as §1
Data set [21] is described as follows: Ratio of AUC (0 to 24 hrs) of prodrug to TFV metabolite in C57BL/6 mouse kidney at 10 mg/kg, po measured for 24 hrs by LC-MS/MS analysis. Format: ADME, organism-based. The note with it: in vivo. The method, boiled down:
as §1

Data set [22] in a line: Tmax in C57BL/6 mouse brain at 10 mg/kg, po measured for 24 hrs by LC-MS/MS analysis. Format: ADME, organism-based. The method, boiled down:
as §1

One may read the Tmax as the time from dosing to the highest level. What is called Cmax is the maximum level reached in the sampled fluid or tissue. In general, AUC refers to the area under the concentration-time curve, a measure of exposure. In the case of `CCCCCCCCCCCCCCCCSCCCOP(=O)(O)CO[C@H](C)Cn1cnc2c(N)ncnc21.N`, the selectivity ratio in data set [1] amounted to 4980. Also, the Tmax in data set [2], in [8] and in data set [12] was 4 h each time. The Cmax in [3] came to 1440 ng/mL; in data set [9] it was 39.4 ng/mL; in data set [13] it was 695 ng/mL. For the same compound, the AUC was 29100 ng·h/mL in [4], 657 ng·h/mL in data set [10] and 14600 ng·h/mL in [14]. The results for the Ratio in data set [5] and in [11] were 0.222 and 0.333, respectively. The CL in data set [6] and in [7] was 147 mL/min/kg each time.
Turning to `CCCCCCCCCCCCCSCCCCCCOP(=O)(O)CO[C@H](C)Cn1cnc2c(N)ncnc21`, the selectivity ratio in data set [1] was greater than 1370.
Same read-out and setting: under `CCCCCCCSCCCCCCCCCCCCOP(=O)(O)CO[C@H](C)Cn1cnc2c(N)ncnc21` stands greater than 296.
As to `C[C@H](Cn1cnc2c(N)ncnc21)OCP(=O)(O)OCCCSCCCCCCCCCCCOc1ccccc1.N`, the Stability in data set [15] is on record as 69%. Further, in data set [1], the selectivity ratio is greater than 8060.
Turning to `C[C@H](Cn1cnc2c(N)ncnc21)OCP(=O)(O)OCCCSCCCCCCCCCCC#Cc1ccccc1`, the selectivity ratio in data set [1] was greater than 12500.
On the same count and under the same terms, in the case of `C[C@H](Cn1cnc2c(N)ncnc21)OCP(=O)(O)OCCCSCCCCCCCCCCC#CC1CCCCC1` it was greater than 7580; in that of `CCCCCCCCCCCCCCSCCCOP(=O)(O)CO[C@H](C)Cn1cnc2c(N)ncnc21`, greater than 16700.
Take `C[C@H](Cn1cnc2c(N)ncnc21)OCP(=O)(O)OCCCSCCCCCCCCCCCOc1ccc(F)cc1.N`: in data set [15], the Stability came to 85%. The selectivity ratio in data set [1] is 6250.
Take `CCCCCCCCCCCCSCCCOP(=O)(O)CO[C@H](C)Cn1cnc2c(N)ncnc21`: in data set [1], the selectivity ratio was greater than 532.
Same read-out and setting: in the case of `CCCCCCCCCCSCCCCCCCCCOP(=O)(O)CO[C@H](C)Cn1cnc2c(N)ncnc21` it was greater than 1720.
The same measure, in the same setting: in the case of `C[C@H](Cn1cnc2c(N)ncnc21)OCP(=O)(O)OCCCSCCCCCCCCCCCCC#C[Si](C)(C)C` it was greater than 4170.
For orientation: half-life means the time in which the quantity being followed falls by half. In the case of `C[C@H](Cn1cnc2c(N)ncnc21)OCP(=O)(O)OCCCOCCCCCCCCCCCCCCCC(F)(F)F.N`, in data set [16], the half-life is 2 h.
As to `C[C@H](Cn1cnc2c(N)ncnc21)OCP(=O)(O)OCCCSCCCCCCCCCCC#Cc1ccc(F)cc1`, the selectivity ratio in data set [1] was greater than 10000.
For the compound `C[C@H](Cn1cnc2c(N)ncnc21)OCP(=O)(O)OCCCSCCCCCCCCCCCCC1CCCCC1.N`, the selectivity ratio in data set [1] was greater than 2000. Also, the Tmax in data set [17] was 4 h; in [2], 24 h; in data set [8] it was 4 h; in data set [20] it was 4 h; in data set [12], 24 h. For the same compound, the Cmax in data set [3] amounted to 3900 ng/mL; in data set [9] it was 47.8 ng/mL. The AUC is 66600 ng·h/mL in data set [4], 740 ng·h/mL in [10] and 22100 ng·h/mL in [14]. The Ratio in [5] was found to be 0.411; in data set [11], 1.44; in [21], 0.488. Besides, the CL in [6] and in data set [7] was 85.8 mL/min/kg in each case. Moreover, the t1/2 in [18] stood at 3.07 h. For the same compound, the Vd in [19] stood at 228 L/kg.
Regarding `C[C@H](Cn1cnc2c(N)ncnc21)OCP(=O)(O)OCCCSCCCCCCCCCCCCc1ccc(F)cc1.N`, the selectivity ratio in data set [1] was greater than 11100. Also, the Tmax in data set [2] turned out to be 24 h; in [8], 4 h; in [20], 4 h; in data set [12], 24 h; in data set [22] it was 4 h. For the same compound, the highest concentration (Cmax) in data set [3] came to 3980 ng/mL; in data set [13] it was 1420 ng/mL. Besides, the AUC was 72500 ng·h/mL in data set [4], 635 ng·h/mL in [10] and 23800 ng·h/mL in data set [14]. The Ratio was 0.877 in data set [5] and 0.322 in data set [21]. The CL in data set [6] and in data set [7] was 134 mL/min/kg throughout.
On to `CCCCCCCCCCCCCCCCCSCCOP(=O)(O)CO[C@H](C)Cn1cnc2c(N)ncnc21`, for which the selectivity ratio in data set [1] stood at 7150.
Turning to `C[C@H](Cn1cnc2c(N)ncnc21)OCP(=O)(O)OCCCSCCCCCCCCCCCCCCC(C)(C)C`, the selectivity ratio in data set [1] turned out to be 138.
The same measure, in the same setting: in the case of `C#CCCCCCCCCCCCCCCSCCCOP(=O)(O)CO[C@H](C)Cn1cnc2c(N)ncnc21` it was greater than 3570.
On the same count and under the same terms, in the case of `C[C@H](Cn1cnc2c(N)ncnc21)OCP(=O)(O)OCCCSCCCCCCCCCCCCC#CC(C)(C)C` it was greater than 516; in that of `CC(C)[Si](C#CCCCCCCCCCCCSCCCOP(=O)(O)CO[C@H](C)Cn1cnc2c(N)ncnc21)(C(C)C)C(C)C`, 224; in that of `COC(=O)CCCCCCCCCCCCCCCSCCCOP(=O)(O)CO[C@H](C)Cn1cnc2c(N)ncnc21`, greater than 70.
Still for that read-out and setting: under `CCCCCCCCCCCCCCCCOCCCOP(=O)(O)CO[C@H](C)Cn1cnc2c(N)ncnc21` [TENOFOVIR EXALIDEX] stands 5420.
Consider `C[C@H](Cn1cnc2c(N)ncnc21)OCP(=O)(O)OCCCSCCCCCCCCCCCSc1ccccc1`, for which the selectivity ratio in data set [1] is greater than 594.
Same read-out and setting: in the case of `C[C@H](Cn1cnc2c(N)ncnc21)OCP(=O)(O)OCCCSCCCCCCCCCCCOC1CCCCC1` it was greater than 542; in that of `C[C@H](Cn1cnc2c(N)ncnc21)OCP(=O)(O)OCCCSCCCCCCCCCCCCc1ccccc1`, greater than 12500; in that of `CCCCSCCCCCCCCCCCCCCCOP(=O)(O)CO[C@H](C)Cn1cnc2c(N)ncnc21`, greater than 331.

The values above are taken from ChEMBL document CHEMBL6071194, “Building Metabolically Stable and Potent Anti-HIV Thioether-Lipid Analogues of Tenofovir Exalidex: A thorough Pharmacological Analysis” (J Med Chem, 2024).
